ChEMBL document CHEMBL4680079, “Discovery of a Quinoline-4-carboxamide Derivative with a Novel Mechanism of Action, Multistage Antimalarial Activity, and Potent in Vivo Efficacy” (J Med Chem, 2016)
Converted amounts (≈) assume the structure as drawn.

Experiments:
Plasmodium berghei [1] = test: Antiplasmodial activity against GFP-transfected Plasmodium berghei ANKA infected in NMRI mouse assessed as reduction in parasitemia by measuring effective dose administered once daily oral dose for 4 days; assay type: functional; settings: 96 h, time 4 day
Procedure, shortened: (§1)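 Female NMRI mice (n=3 per group, randomized, not blinded) infected with GFP-transfected P. berghei ANKA. Oral dosing once daily for 4 days in 10% DMSO/40% PEG400/50% water or HPMC suspension vehicle. Parasitaemia measured by flow cytometry on blood collected 96 h after infection. Mice watched for toxicity over 4 h post-dose each day.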

Plasmodium falciparum [2] = test: Antiplasmodial activity against drug resistant Plasmodium falciparum […] [3H]hypoxanthine incorporation assay; assay type: functional, organism-based
Procedure, shortened: (§2)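 Strains (K1, W2, 7G8, TM90C2A, D6, V1/S resistant; NF54 sensitive) cultured by the Trager and Jensen method; EC50 determined in vitro from [3H]hypoxanthine incorporation.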

Plasmodium falciparum [3] = test: Antiplasmodial activity against drug resistant Plasmodium falciparum W2 by [3H]hypoxanthine incorporation assay; assay type: functional, organism-based; procedure, shortened: as §2
[4] = Intrinsic clearance in CD1 mouse liver microsomes at 0.5 uM in presence of NADPH incubated upto 30 mins by UPLC-MS/MS analysis; assay type: ADME, Microsome; settings: 0.5 h
Procedure, shortened: (§3)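 Compound at 0.5 μM incubated with female CD1 mouse, male Sprague-Dawley rat or pooled human liver microsomes (0.5 mg/mL, 50 mM potassium phosphate, pH 7.4). Reaction started with excess NADPH. Samples taken at 0-30 min, quenched in acetonitrile, analysed by UPLC-MS/MS. Verapamil used as control, single time course.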

Plasmodium yoelii = test: Antiplasmodial activity against Plasmodium yoelli liver stage forms; assay type: functional, organism-based
[5] = AUC in NMRI mouse at 10 mg/kg, po administered as gavage by UPLC-MS/MS analysis; assay type: ADME, organism-based; set-up: dose 10 mg/kg; settings: in vivo
Procedure, shortened: (§4)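 Female NMRI mice (n=3) dosed by oral gavage as a solution at 10 mg free base/kg (10 mL/kg; vehicle 5 or 10% DMSO, 40% PEG400). Blood levels measured by UPLC-MS/MS. Parameters derived from the blood concentration-time curve.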

MRC5 = test: Antiproliferative activity against human MRC5 cells assessed as reduction in cell viability after 68 hrs by resazurin dye based fluorescence assay; settings: MRC5, 68 h
Procedure, shortened: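 MRC-5 fibroblasts plated overnight as monolayers, exposed to compound pre-diluted in MEM for 68 h. Resazurin then added (final 50 μM) for 3 h, fluorescence read at ex 528/em 590 nm. Signal converted to % inhibition against high- and no-inhibition controls. Plates accepted at Z' > 0.5.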

Plasmodium berghei [6] = test: Antiplasmodial activity against Plasmodium berghei ANKA infected in NMRI mouse assessed as survival days at 3 mg/kg, po QD for 4 days; assay type: functional; settings: time 4 day
Plasmodium falciparum [7] = test: Antiplasmodial activity against drug resistant Plasmodium falciparum K1 by [3H]hypoxanthine incorporation assay; assay type: functional, organism-based; procedure, shortened: as §2
[8] = Intrinsic clearance in human liver microsomes at 0.5 uM in presence of NADPH incubated upto 30 mins by UPLC-MS/MS analysis; assay type: ADME, Microsome; settings: 0.5 h; procedure, shortened: as §3
Plasmodium berghei [9] = test: Antiplasmodial activity against Plasmodium berghei ANKA infected in NMRI mouse assessed as survival days at 30 mg/kg, po QD for 4 days; assay type: functional; settings: time 4 day
[10] = Cmax in NMRI mouse at 10 mg/kg, po administered as gavage by UPLC-MS/MS analysis; assay type: ADME, organism-based; set-up: route oral, dose 10 mg/kg; settings: in vivo; procedure, shortened: as §4
[11] = Tmax in NMRI mouse at 10 mg/kg, po administered as gavage by UPLC-MS/MS analysis; assay type: ADME, organism-based; settings: in vivo; procedure, shortened: as §4
Plasmodium falciparum [12] = test: Antiplasmodial activity against chloroquine-sensitive Plasmodium falciparum 3D7 infected in human red blood cells assessed as growth inhibition by SYBR Green fluorescence assay; assay type: functional, organism-based, RBC; settings: 3D7, Erythrocyte
Procedure, shortened: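 P. falciparum 3D7 grown in 5% human red cells in RPMI 1640 (pH 7.3) with 0.5% Albumax II, hypoxanthine and gentamicin at 37°C under 1% O₂/3% CO₂. Growth measured by SYBR green fluorescence (ex 485/em 528 nm), with mefloquine as assay control. EC50 calculated.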

Plasmodium falciparum [13] = test: Antiplasmodial activity against drug resistant Plasmodium falciparum 7G8 by [3H]hypoxanthine incorporation assay; assay type: functional, organism-based; procedure, shortened: as §2
[14] = Volume of distribution at steady state in NMRI mouse at 3 mg/kg, iv administered as bolus dose by UPLC-MS/MS analysis; assay type: ADME, organism-based; settings: in vivo, read-out: Vdss
Procedure, shortened: (§5)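 Intravenous bolus solution, 3 mg free base/kg (5 mL/kg; 10% DMSO, 90% saline), given to female NMRI mice (n=3). Compound level in blood determined by UPLC-MS/MS. PK parameters derived from the blood concentration-time curve.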

Plasmodium falciparum [15] = test: Antiplasmodial activity against drug resistant Plasmodium falciparum V1/S by [3H]hypoxanthine incorporation assay; assay type: functional, organism-based; procedure, shortened: as §2
Plasmodium falciparum [16] = test: Antiplasmodial activity against drug resistant Plasmodium falciparum TM90C2A by [3H]hypoxanthine incorporation assay; assay type: functional, organism-based; procedure, shortened: as §2
Plasmodium berghei [17] = test: Antiplasmodial activity against Plasmodium berghei ookinete form assessed as growth inhibition incubated for 22 hrs by GFP-based fluorescence microscopic analysis; assay type: functional, organism-based
Plasmodium berghei [18] = test: Antiplasmodial activity against Plasmodium berghei ANKA infected in NMRI mouse assessed as reduction in parasitemia at 10 mg/kg, po QD for 4 days; assay type: functional; set-up: scale not given: the % may be the effect or the level left; settings: time 4 day; procedure, shortened: as §1
[19] = Intrinsic clearance in Sprague-Dawley rat liver microsomes at 0.5 uM in presence of NADPH incubated upto 30 mins by UPLC-MS/MS analysis; assay type: ADME, Microsome; settings: 0.5 h; procedure, shortened: as §3
Plasmodium falciparum [20] = test: Antiplasmodial activity against late stage (IV/V) Plasmodium falciparum NF54 gametocytes transfected with GFP-LUC assessed as growth inhibition incubated for 72 hrs by mitotracker Red-CMXROS dye based fluorescence microscopic analysis; assay type: functional, organism-based; settings: NF54, 72 h
Procedure, shortened: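 NF54 pfs16-LUC-GFP stage IV–V gametocytes (10% parasitaemia, 0.1% haematocrit) exposed to compound in 0.4% DMSO, three concentrations per log, for 72 h at 37°C under 5% CO2/5% O2/90% N2. MitoTracker Red CM-H2Xros then added for 16 h and viable gametocytes counted by imaging.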

Plasmodium falciparum [21] = test: Antiplasmodial activity against drug resistant Plasmodium falciparum D6 by [3H]hypoxanthine incorporation assay; assay type: functional, organism-based; procedure, shortened: as §2
Plasmodium berghei [22] = test: Antiplasmodial activity against Plasmodium berghei ANKA infected in NMRI mouse assessed as reduction in parasitemia at 30 mg/kg, po QD for 4 days; assay type: functional; set-up: scale not given: the % may be the effect or the level left; settings: time 4 day; procedure, shortened: as §1
[23] = Clearance in NMRI mouse blood at 3 mg/kg, iv administered as bolus dose by UPLC-MS/MS analysis; assay type: ADME, organism-based; procedure, shortened: as §5
Plasmodium berghei [24] = test: Antiplasmodial activity against Plasmodium berghei infected in NMRI mouse assessed as reduction in parasitemia at 3 mg/kg, po QD for 4 days; assay type: functional; set-up: scale not given: the % may be the effect or the level left; settings: time 4 day; procedure, shortened: as §1
[25] = Kinetic aqueous solubility of the compound by laser nephelometry; assay type: physicochemical; settings: read-out: Kinetic_solubility
Procedure, shortened: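 Kinetic solubility measured by laser nephelometry. DMSO serial dilutions diluted into water to give final 100–5 μg/mL at 1.0% DMSO. Read immediately, in triplicate aliquots.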

[26] = Half-life in NMRI mouse at 3 mg/kg, iv administered as bolus dose by UPLC-MS/MS analysis; assay type: ADME, organism-based; settings: in vivo; procedure, shortened: as §5
[27] = Hepatic extraction in rat during hepatic portal vein study; assay type: ADME; settings: read-out: ERH
[28] = Protein binding in CD1 mouse plasma measured after 5 hr by UPLC-MS/MS analysis based equilibrium dialysis method; assay type: ADME, cell-free; settings: mouse, 5 h
Procedure, shortened: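 Equilibrium dialysis of female CD1 mouse plasma spiked at 10 μg/mL (12-14 kDa membrane) against isotonic buffer for 5 h at ~37°C with shaking. Unbound fraction taken as the buffer/plasma peak-area ratio by UPLC-MS/MS. n=6 replicates, run in triplicate.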

Plasmodium berghei [29] = test: Antiplasmodial activity against Plasmodium berghei ANKA infected in NMRI mouse assessed as survival days at 1 mg/kg, po QD for 4 days; assay type: functional; settings: time 4 day
[30] = Intrinsic clearance in rat hepatocytes; assay type: ADME, cell-based, Hepatocyte
[31] = target: Voltage-gated inwardly rectifying potassium channel KCNH2 (Homo sapiens, UniProt Q12809); test: Inhibition of human ERG by IonWorks patch-clamp electrophysiology method
Sequence of Voltage-gated inwardly rectifying potassium channel KCNH2 (Q12809 whole entry): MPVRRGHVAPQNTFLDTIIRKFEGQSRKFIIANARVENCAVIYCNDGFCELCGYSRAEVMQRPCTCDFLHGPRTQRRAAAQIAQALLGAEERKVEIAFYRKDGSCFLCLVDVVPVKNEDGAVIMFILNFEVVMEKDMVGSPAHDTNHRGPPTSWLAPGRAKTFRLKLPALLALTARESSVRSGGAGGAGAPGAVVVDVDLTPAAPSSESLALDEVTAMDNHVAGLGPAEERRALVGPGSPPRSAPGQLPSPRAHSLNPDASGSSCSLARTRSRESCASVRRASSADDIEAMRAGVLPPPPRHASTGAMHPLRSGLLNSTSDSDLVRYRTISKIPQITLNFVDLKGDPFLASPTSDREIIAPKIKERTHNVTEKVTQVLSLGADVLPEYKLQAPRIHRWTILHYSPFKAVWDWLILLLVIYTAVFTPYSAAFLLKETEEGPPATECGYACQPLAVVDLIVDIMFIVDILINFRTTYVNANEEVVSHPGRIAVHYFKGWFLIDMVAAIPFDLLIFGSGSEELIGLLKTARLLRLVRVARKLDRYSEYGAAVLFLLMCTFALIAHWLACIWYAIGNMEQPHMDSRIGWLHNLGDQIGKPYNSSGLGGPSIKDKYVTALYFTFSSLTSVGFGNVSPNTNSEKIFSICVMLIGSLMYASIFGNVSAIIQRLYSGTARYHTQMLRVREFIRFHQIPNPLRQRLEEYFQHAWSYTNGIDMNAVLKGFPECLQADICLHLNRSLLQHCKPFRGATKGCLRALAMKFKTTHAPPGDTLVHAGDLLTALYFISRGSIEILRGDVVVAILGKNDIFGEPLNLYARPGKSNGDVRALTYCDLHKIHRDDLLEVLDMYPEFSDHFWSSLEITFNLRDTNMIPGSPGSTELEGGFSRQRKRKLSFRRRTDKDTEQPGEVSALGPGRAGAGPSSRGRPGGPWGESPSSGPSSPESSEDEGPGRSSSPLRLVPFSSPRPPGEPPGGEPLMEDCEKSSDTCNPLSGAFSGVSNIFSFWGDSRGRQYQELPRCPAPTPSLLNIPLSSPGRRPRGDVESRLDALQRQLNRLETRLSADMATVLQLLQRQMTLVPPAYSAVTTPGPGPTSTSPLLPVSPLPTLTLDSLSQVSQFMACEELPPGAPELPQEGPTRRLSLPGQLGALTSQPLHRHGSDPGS
Procedure, shortened: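 hERG K⁺ channel inhibition measured by IonWorks patch-clamp electrophysiology. Eight-point concentration-response curves made from 3-fold serial dilutions down from the maximum final assay concentration. Each curve generated on 2 occasions.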

Plasmodium berghei [32] = test: Antiplasmodial activity against Plasmodium berghei ANKA infected in NMRI mouse assessed as survival days at 10 mg/kg, po QD for 4 days; assay type: functional; settings: time 4 day
[33] = Oral bioavailability in NMRI mouse at 10 mg/kg administered via gavage by UPLC-MS/MS analysis; assay type: ADME, organism-based; settings: in vivo; procedure, shortened: as §4
[34] = Permeability of the compound at 10 uM incubated for 5 hrs by UPLC-MS/MS analysis based PAMPA method; assay type: ADME; settings: read-out: permeability
Procedure, shortened: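 PAMPA run on a lipid-oil-lipid tri-layer filter at pH 7.4. Compound at 10 μM in PBS (DMSO ≤5%) in donor wells, PBS in acceptor wells, kept 5 h at room temperature. Both compartments quantified by UPLC-MS/MS. Data accepted only when recovery exceeded 70%.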

Plasmodium berghei [35] = test: Antiplasmodial activity against Plasmodium berghei ANKA infected in NMRI mouse assessed as reduction in parasitemia at 1 mg/kg, po QD for 4 days; assay type: functional; set-up: scale not given: the % may be the effect or the level left; settings: time 4 day; procedure, shortened: as §1

O=C(NCCN1CCCC1)c1cc(NCCC2CCOCC2)nc2ccc(Cl)cc12
ED90 (Plasmodium berghei [1]): 1 mg/kg
EC50 (Plasmodium falciparum [2]): 0.5 nM
EC50 (Plasmodium falciparum [3]): 0.6 nM
CLH [4]: 2 mL/min/g
EC50 (Plasmodium yoelii): 1 nM
AUC [5]: 1210 ng·h/mL
EC50 (MRC5): 31000 nM
Survival (Plasmodium berghei [6]): 6 days
EC50 (Plasmodium falciparum [7]): 0.8 nM
CLH [8]: 1 mL/min/g
Survival (Plasmodium berghei [9]): 10 days
Cmax [10]: 193 ng/mL
Tmax [11]: 0.5 h
EC50 (Plasmodium falciparum [12]): 6 nM
EC50 (Plasmodium falciparum [13]): 0.7 nM
Vd [14]: 7.4 L/kg
EC50 (Plasmodium falciparum [15]): 0.9 nM
EC50 (Plasmodium falciparum [16]): 0.5 nM
EC50 (Plasmodium berghei [17]): 14 nM
Activity (Plasmodium berghei [18]): 99.9%
CLH [19]: 0.8 mL/min/g
EC50 (Plasmodium falciparum [20]): 39 nM
EC50 (Plasmodium falciparum [21]): 0.7 nM
Activity (Plasmodium berghei [22]): 99.9%
clearance [23]: 34 mL/min/kg
Activity (Plasmodium berghei [24]): 98%
solubility kinetic [25]: 230 µM (≈ 99.1 µg/mL)
half-life [26]: 2.9 h
hepatic extraction ratio [27]: 0.76
PPB [28]: 77%
Survival (Plasmodium berghei [29]): 7 days
CLH [30]: 3 mL/min/g
IC50 [31]: > 11000 nM
Survival (Plasmodium berghei [32]): 8 days
bioavailability [33]: 23%
Papp at 5 h, 10 µM [34]: 4.8 ×10⁻⁶ cm/s
Activity (Plasmodium berghei [35]): 90%
